# Measured values taken from paper PMC5672994 (Molecular Imaging, 2017).
# Key:
# [1] = Lipophilicity; assay type: physicochemical; settings: shake-flask
# [2] = tested on: PSMA(+) LNCaP tumors; assay: Small-animal PET imaging in mice bearing subcutaneous LNCaP tumors; assay type: in vivo; settings: for peak (maximum) kidney uptake / time of peak kidney uptake postadministration: dynamic PET kidney TAC; for absolute tumor uptake, fold lower in comparison to ^68Ga-1 / specificity of tumor accumulation: PET; for specificity of tumor accumulation: PSMA(+) LNCaP tumors, blocking with PMPA 20 nmol/mouse; for peak tumor uptake: subcutaneous LNCaP tumor, iv
# Procedure, shortened: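 Athymic Balb/c nude mice carried LNCaP xenografts (5.0 million cells sc, right shoulder, in Matrigel 1:1), imaged at ~200-300 mg. Dosing was by iv tail vein in PBS pH7.4: static 15.4-18.7 MBq (~0.56-0.68 nmol), dynamic ~28 MBq. Mice were under isoflurane. Dynamic scans ran 3500 s; static scans at 0.5, 1, 2 and 3 h. Decay-corrected VOI %ID/g was taken. Blocking used coinjected PMPA 20 nmol/mouse (n = 3).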
# [3] = Metabolism in vivo; settings: mice, 15 minutes after injection, HPLC
# Procedure, shortened: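 Mice (n = 2/group) received 7.3-11.1 MBq (0.3-0.4 nmol) of ⁶⁸Ga-radiotracer in PBS by tail-vein injection and were killed at 15 min. Heparinized blood was spun at 1700 g for 5 min. Plasma was ultrafiltered (30 kDa cutoff, 9660 g, 10 min). Filtrate and protein fractions were gamma-counted, and filtrate aliquots were analysed by RP-HPLC for metabolites.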
# [4] = Stability of formulated radiotracer in saline or PBS; assay type: physicochemical; settings: incubation in saline or PBS at 37°C for over 4 hours
LogD (n-octanol: PBS pH7.4) [1],"time of peak tumor uptake postadministration ([2]; dynamic PET, LNCaP tumor)","absolute tumor uptake after 3 hours postadministration ([2]; static PET, LNCaP tumor)",Compound,peak (maximum) kidney uptake [2],time of peak kidney uptake postadministration [2],"tumor-associated radioactivity after 3500 seconds ([2]; dynamic PET, LNCaP tumor)","absolute tumor uptake, fold lower in comparison to ^68Ga-1 ([2]; LNCaP tumor)",specificity of tumor accumulation [2],peak tumor uptake ([2]; dynamic PET),radiotracer intact in soluble fraction of the blood pool [3],stability with respect to changes in RCP [4],"tumor-associated activity retained for up to 3 hours ([2]; static PET, LNCaP tumor)"
−4.06 ± 0.10,,,"O=C([O-])CN(CCN(CC(=O)[O-])Cc1cc(CCC(=O)NCCCCCC(=O)NCCCC[C@H](NC(=O)N[C@@H](CCC(=O)O)C(=O)O)C(=O)O)ccc1[O-])Cc1cc(CCC(=O)O)ccc1[O-].[68Ga+3].[OH3+] [^68Ga-1, ^68Ga-HBED-CC-PSMA, reference compound]",around 30 %ID/g,~500 s,> 8.0 %ID/g,,,,,,
−3.24 ± 0.05,5 to 10 min,0.8-1.2 %ID/g,^68Ga-DFO-Nsucc-PSMA [^68Ga-4],,,,~10 fold,specific accumulation,3-4 %ID/g,100%,stable,

Compound,LogD (n-octanol: PBS pH7.4) [1],"time of peak tumor uptake postadministration ([2]; dynamic PET, LNCaP tumor)","absolute tumor uptake after 3 hours postadministration ([2]; static PET, LNCaP tumor)",peak (maximum) kidney uptake [2],time of peak kidney uptake postadministration [2],"tumor-associated radioactivity after 3500 seconds ([2]; dynamic PET, LNCaP tumor)","absolute tumor uptake, fold lower in comparison to ^68Ga-1 ([2]; LNCaP tumor)",specificity of tumor accumulation [2],peak tumor uptake ([2]; dynamic PET),radiotracer intact in soluble fraction of the blood pool [3],stability with respect to changes in RCP [4],"tumor-associated activity retained for up to 3 hours ([2]; static PET, LNCaP tumor)"
^68Ga-DFO-pNCS-Bn-PSMA [^68Ga-7],−2.60 ± 0.02,,,~50 %ID/g,~1400 s,2.90 ± 0.46 %ID/g,~2.5 fold,specific accumulation,3.5-4.0 %ID/g,100%,stable,2.5-3.5 %ID/g
